Measured values from ChEMBL document CHEMBL3808334, “Synthesis and in vitro evaluation of novel triazine analogues as anticancer agents and their interaction studies with bovine serum albumin” (Eur J Med Chem, 2016).

Columns and labels:
Assay type in all cases: ADME
Settings in all cases: cattle, isolated protein; call rule not given here
Albumin [1] = biological target: T1, Albumin (Bos taurus, UniProt P02769); test: Binding affinity to bovine serum albumin assessed as binding constant in absorption spectra by Benesie-Hildebrand plot analysis
T1 sequence (P02769 whole entry): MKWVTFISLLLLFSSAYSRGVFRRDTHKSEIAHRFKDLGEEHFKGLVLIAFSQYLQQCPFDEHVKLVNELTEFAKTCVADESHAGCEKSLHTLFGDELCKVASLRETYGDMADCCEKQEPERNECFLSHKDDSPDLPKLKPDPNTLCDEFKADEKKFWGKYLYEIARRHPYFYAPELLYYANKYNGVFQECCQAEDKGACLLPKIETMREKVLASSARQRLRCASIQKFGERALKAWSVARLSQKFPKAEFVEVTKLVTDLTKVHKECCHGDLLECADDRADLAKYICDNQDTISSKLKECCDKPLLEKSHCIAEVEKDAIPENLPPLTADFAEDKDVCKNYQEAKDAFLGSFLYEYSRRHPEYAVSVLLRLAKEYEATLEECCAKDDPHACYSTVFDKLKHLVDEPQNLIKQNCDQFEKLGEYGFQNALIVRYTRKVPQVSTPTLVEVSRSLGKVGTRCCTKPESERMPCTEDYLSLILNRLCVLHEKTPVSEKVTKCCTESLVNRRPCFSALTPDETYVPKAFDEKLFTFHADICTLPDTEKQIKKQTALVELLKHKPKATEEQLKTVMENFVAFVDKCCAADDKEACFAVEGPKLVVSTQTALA
Summary of the method: (§1)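 BSA, 10 µM, in 0.1 M phosphate buffer pH 7.4, titrated with compound (0–20 µM per the figure; diluted from 10⁻³ mol L⁻¹ DMSO stocks). Run at 300 K in a 1 cm quartz cell. UV spectra taken 200–800 nm after 5 min equilibration; fluorescence excited at 280 nm, emission 351 nm, slit 10 nm. K is the intercept/slope ratio of a linear fit of 1/(A₀−A) or 1/(F₀−F) vs 1/[compound].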

Albumin [2] = biological target: T1, Albumin; test: Binding affinity to bovine serum albumin assessed as hyperchromicity in absorption spectra up to 20 uM after 5 mins by UV-visible spectroscopic analysis relative to control
Summary of the method: (§2)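 UV-visible absorption titration of 10 µM BSA in 0.1 M phosphate buffer pH 7.4 with increasing compound, 0–20 µM. Compounds diluted from DMSO stocks into buffer. Spectra recorded 200–800 nm in a 1 cm quartz cell at 300 K after 5 min equilibration. The BSA band is at 279 nm; changes are compared with BSA alone.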

Albumin [3] = biological target: T1, Albumin; test: Binding affinity to bovine serum albumin assessed as enhancement in emission spectra up to 20 uM by fluorescence spectroscopic analysis relative to control
Summary of the method: (§3)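 Fluorescence titration of 10 µM BSA in 0.1 M phosphate buffer pH 7.4 with compound at 0–20 µM, diluted from DMSO stocks. Excitation 280 nm, slit 10 nm, 1 cm quartz cell, 300 K. Changes in the 350 nm Trp emission, new bands near 370–373 nm and isoemissive points are read against BSA alone.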

Albumin [4] = biological target: T1, Albumin; test: Binding affinity to bovine serum albumin assessed as isoemissive point up to 20 uM by fluorescence spectroscopic analysis relative to control; summary of the method: as §3
Albumin [5] = biological target: T1, Albumin; test: Binding affinity to bovine serum albumin assessed as red shift in emission intensity up to 20 uM by fluorescence spectroscopic analysis relative to control; summary of the method: as §3
Albumin [6] = biological target: T1, Albumin; test: Binding affinity to bovine serum albumin assessed as binding constant in emission spectra by Benesie-Hildebrand plot analysis; summary of the method: as §1
Albumin [7] = biological target: T1, Albumin; test: Binding affinity to bovine serum albumin assessed as change in hyperchromicity in absorption spectra up to 20 uM after 5 mins by UV-visible spectroscopic analysis relative to control; summary of the method: as §2
Albumin [8] = biological target: T1, Albumin; test: Binding affinity to bovine serum albumin up to 20 uM after 5 mins by fluorescence spectroscopic analysis; summary of the method: as §3

| Compound | K (Albumin [1]) | Activity (Albumin [2]) | Activity (Albumin [3]) | Activity (Albumin [4]) | Activity (Albumin [5]) | K (Albumin [6]) | Activity (Albumin [7]) | Activity (Albumin [8]) |
| --- | --- | --- | --- | --- | --- | --- | --- | --- |
| FC(F)(F)c1ccc(-c2nc(Nc3ccc(-c4nc5ccccc5[nH]4)cc3)nc(N3CCOCC3)n2)cc1 |  |  |  |  |  |  | Not Active | Not Active |
| OCCN1CCN(c2nc(Nc3ccc(-c4nc5ccccc5[nH]4)cc3)nc(N3CCOCC3)n2)CC1 | 1.2 ×10⁵ /M | 68.72% | 73.21% | 343 nm | 25 nm | 5.4 ×10⁴ /M |  |  |
| c1csc(-c2nc(Nc3ccc(-c4nc5ccccc5[nH]4)cc3)nc(N3CCOCC3)n2)c1 |  |  |  |  |  |  | Not Active | Not Active |
| CN1CCN(c2nc(Nc3ccc(-c4nc5ccccc5[nH]4)cc3)nc(N3CCOCC3)n2)CC1 | 8.5 ×10⁴ /M | 75.98% | 77.53% | 339 nm | 22 nm | 2.6 ×10⁴ /M |  |  |
| c1coc(-c2nc(Nc3ccc(-c4nc5ccccc5[nH]4)cc3)nc(N3CCOCC3)n2)c1 |  |  |  |  |  |  | Not Active | Not Active |
| c1ccc2[nH]c(-c3ccc(Nc4nc(NC5CCCCC5)nc(N5CCOCC5)n4)cc3)nc2c1 | 1 ×10⁵ /M | 85.87% | 23.12% | 349 nm | 17 nm | 1.6 ×10⁵ /M |  |  |
| c1ccc2[nH]c(-c3ccc(Nc4nc(N5CCCC5)nc(N5CCOCC5)n4)cc3)nc2c1 | 1 ×10⁵ /M | 65.29% | 68.99% | 341 nm | 22 nm | 5.4 ×10⁴ /M |  |  |
| c1ccc2[nH]c(-c3ccc(Nc4nc(N5CCOCC5)nc(N5CCOCC5)n4)cc3)nc2c1 | 7 ×10⁴ /M | 72.93% | 63.43% | 350 nm | 24 nm | 6.9 ×10⁴ /M |  |  |
| c1ccc2[nH]c(-c3ccc(Nc4nc(NCCN5CCOCC5)nc(N5CCOCC5)n4)cc3)nc2c1 | 8.4 ×10⁴ /M | 85.95% | 57.22% | 345 nm | 23 nm | 5.7 ×10⁴ /M |  |  |

Now from value to compound:

| K (Albumin [1]) | Activity (Albumin [2]) | Activity (Albumin [3]) | Activity (Albumin [4]) | Activity (Albumin [5]) | K (Albumin [6]) | Activity (Albumin [7]) | Activity (Albumin [8]) | Compound |
| --- | --- | --- | --- | --- | --- | --- | --- | --- |
| 9.5 ×10⁴ /M | 90.6% | 71.82% | 340 nm | 23 nm | 8 ×10⁴ /M |  |  | OCCNc1nc(Nc2ccc(-c3nc4ccccc4[nH]3)cc2)nc(N2CCOCC2)n1 |
| 1.2 ×10⁴ /M | 88.44% | 42.06% | 352 nm | 24 nm | 1.8 ×10⁵ /M |  |  | c1ccc(CNc2nc(Nc3ccc(-c4nc5ccccc5[nH]4)cc3)nc(N3CCOCC3)n2)cc1 |
| 6.3 ×10⁴ /M | 70.53% | 69.01% | 347 nm | 22 nm | 1.3 ×10⁵ /M |  |  | NCCNc1nc(Nc2ccc(-c3nc4ccccc4[nH]3)cc2)nc(N2CCOCC2)n1 |
|  |  |  |  |  |  | Not Active | Not Active | NNc1nc(Nc2ccc(-c3nc4ccccc4[nH]3)cc2)nc(N2CCOCC2)n1 |
